What was measured:
[1] = Protein binding in human plasma assessed as unbound fraction at 5 uM by LC-MS/MS analysis based equilibrium dialysis method; assay type: ADME, cell-free
[2] = Half life in human liver microsomes preincubated followed by NADPH addition and measured up to 45 mins by LC-MS/MS analysis; assay type: ADME, Microsome
[3] = Clearance in CD1 mouse at 1 mg/kg, iv measured after 0.083 to 24 hrs by UHPLC-TOF method; assay type: ADME, organism-based; settings: in vivo, time 0.083-24 hrs
[4] = Apparent permeability across apical to basolateral side in MDCK-MDR1 cells at 10 uM measured at 60 mins by LC-MS/MS analysis; assay type: ADME, cell-based, Canis lupus familiaris; settings: dog, MDCK-MDR1
[5] = Apparent permeability across basolateral side to apical side in MDCK-MDR1 cells at 10 uM measured at 60 mins by LC-MS/MS analysis; assay type: ADME, cell-based, Canis lupus familiaris; settings: dog
[6] = Oral bioavailability in Sprague-Dawley rat at 10 mg/kg administered via gavage measured after 0.02 to 24 hrs by tandem liquid chromatography/mass spectrometry; assay type: ADME, organism-based; settings: in vivo, time 0.02-24 hrs
Procedure, shortened: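 Male Sprague–Dawley rats (200–250 g), 3 per route. IV bolus at 1 mg/kg, 1 mg/mL in 40:60 dimethylacetamide/saline; oral gavage at 5 or 10 mg/kg, 5 mg/mL in 1% methyl cellulose, 0.1% Tween 80 in water. Serial blood at 0.02–24 h (ten points) into heparin, spun at 4 °C, plasma frozen; acetonitrile protein precipitation, ESI LC-MS/MS with matrix curve and internal standards.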

[7] = Intrinsic clearance in rat hepatocytes at 3 uM assessed per million cells measured up to 60 mins by LC-MS/MS analysis; assay type: ADME, cell-based, Hepatocyte; settings: read-out: CLH
[8] = Intrinsic clearance in human hepatocytes at 3 uM assessed per million cells measured up to 60 mins by LC-MS/MS analysis; assay type: ADME, cell-based, Hepatocyte; settings: read-out: CLH
[9] = Half life in human hepatocytes at 3 uM measured up to 60 mins by LC-MS/MS analysis; assay type: ADME, cell-based, Hepatocyte
[10] = Cytotoxicity against human Hep2 cells; assay type: cell-based; settings: HEp-2 cells
Procedure, shortened: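 Hep2 cells were cultured in parallel with the plaque assays at compound concentrations of 0.01 nM to 100 μM. Viability was read by MTT, CellTox green or CellTiter-Glo.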

[11] = Half life in Sprague-Dawley rat at 1 mg/kg, iv measured after 0.02 to 24 hrs by UHPLC-TOF method; assay type: ADME, organism-based; settings: in vivo, time 0.02-24 hrs
[12] = Half life in CD1 mouse at 1 mg/kg, iv measured after 0.03 to 24 hrs by UHPLC-TOF method; assay type: ADME, organism-based; settings: in vivo, time 0.03-24 hrs
[13] = Half life in CD1 mouse at 10 mg/kg, po measured after 0.083 to 24 hrs by UHPLC-TOF method; assay type: ADME, organism-based; settings: in vivo, time 0.083-24 hrs
[14] = Half life in Sprague-Dawley rat at 10 mg/kg, po measured after 0.25 to 24 hrs by UHPLC-TOF method; assay type: ADME, organism-based; settings: in vivo, time 0.25-24 hrs
[15] = Half life in Sprague-Dawley rat at 50 mg/kg, po measured after 0.02 to 24 hrs by UHPLC-TOF method; settings: in vivo
[16] = Tmax in Beagle dog at 3 mg/kg, […] by UHPLC-TOF method; assay type: ADME, organism-based, Canis lupus familiaris; settings: in vivo, po
[17] = Cmax in Sprague-Dawley rat at 50 mg/kg, po measured after 0.02 to 24 hrs by UHPLC-TOF method; assay type: ADME, organism-based; parameters: route oral, dose 50 mg/kg, time 0.02-24 hrs; settings: in vivo
[18] = Cmax in Beagle dog at 3 mg/kg, po measured after 0.03 to 24 hrs by UHPLC-TOF method; assay type: ADME, organism-based, Canis lupus familiaris; parameters: route oral, dose 3 mg/kg, time 0.03-24 hrs; settings: in vivo
[19] = Oral bioavailability in Sprague-Dawley rat at 50 mg/kg administered via gavage measured after 0.02 to 24 hrs by tandem liquid chromatography/mass spectrometry; assay type: ADME, organism-based; settings: in vivo, time 0.02-24 hrs
[20] = test system: Human orthopneumovirus; test: Antiviral activity against Respiratory syncytial virus A by Plaque reduction assay; assay type: functional, organism-based
Procedure, shortened: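 RSV A and B laboratory strains and low-passage clinical isolates were used to infect Vero or HepG2 cultures for 48 h with compound at 0.01 nM to 100 μM. Plaques were then detected by immunostaining.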

[21] = test system: Respiratory syncytial virus; test: Antiviral activity against Respiratory syncytial virus infected in human airway epithelial cells assessed as reduction in RSV titer at 10 nM preincubated for 2 hrs followed by viral infection and measured after 8 day post infection by luminescence assay relative to control; assay type: functional, HAE
Procedure, shortened: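 Primary HAE cells were differentiated for 61 days on type IV collagen-coated trans-well inserts (n = 3 cultures). Compound at 10 nM was given basolaterally for 2 h before apical inoculation with 4 × 10⁵ pfu of luciferase-expressing recombinant RSV. Apical virus titer was read by luminescence on days 7 and 8 post-infection and compared with untreated controls. Data are mean SD.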

[22] = test system: Respiratory syncytial virus; test: Antiviral activity against Respiratory syncytial virus Memphis 37b infected in human HEp2 cells by plaque assay; assay type: functional, organism-based; settings: HEp-2
[23] = test system: Respiratory syncytial virus; test: Antiviral activity against Respiratory syncytial virus Memphis 37b infected in human HEp2 cells assessed as drug resistance by measuring fold change in EC50 treated over 10 serial passages by plaque assay relative to control; assay type: functional, HEp-2
[24] = test system: Human orthopneumovirus; test: Antiviral activity against Respiratory syncytial virus A2 infected in Balb/C mouse assessed as reduction in viral titers in lung homogenates at 10 mg/kg, po treated 2 hrs prior to viral infection followed by compound redosing at 24 hrs and measured after 5 days post infection by plaque assay relative to control; assay type: functional, human respiratory syncytial virus; parameters: scale not given: the % may be the effect or the level left
Procedure, shortened: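 Female Balb/C mice aged 7–8 weeks, 6 per group, received two oral doses 2 h before and 24 h after intranasal inoculation with 5 × 10⁶ pfu of RSV A2. Mice were euthanized on day 5. Lung homogenate titers were determined by plaque assay on Vero cells and expressed as a percentage of the control group.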

[25] = Cardiotoxicity in dog assessed as effect on QT interval by telemetry; assay type: toxicity, Canis lupus familiaris
[26] = species: Rattus norvegicus; test: Toxicity in rat by micronucleus test; assay type: functional, organism-based
[27] = Induction of toxicity in human at 175 to 350 mg; settings: dose 175-350 mg
[28] = test system: Human orthopneumovirus; test: Antiviral activity against Respiratory syncytial virus A Memphis 37b infected in human assessed as reduction in mean AUC of viral load at 200 mg administered twice daily administered for 5 days by RT-qPCR analysis; assay type: functional; parameters: scale not given: the % may be the effect or the level left; settings: time 5 day
Procedure, shortened: (§1)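 Healthy adult volunteers aged 18–45 with low serum pre-existing RSV-specific antibodies were challenged on day zero with about 4 log10 PFU of RSV-A Memphis 37b. Subjects were randomized into 3 equal groups: 200 mg, 350 mg or placebo twice daily for 5 days, begun after infection was confirmed. Viral load in nasal wash was measured by RT-qPCR or by cell-based infectivity assay, and AUC was compared with placebo.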

[29] = test system: Human orthopneumovirus; test: Antiviral activity against Respiratory syncytial virus A Memphis 37b infected in human assessed as reduction in mean AUC of viral load at 350 mg administered twice daily administered for 5 days by RT-qPCR analysis; assay type: functional; parameters: scale not given: the % may be the effect or the level left; settings: time 5 day; procedure, shortened: as §1
[30] = Volume of distribution at steady state in Beagle dog at 0.3 mg/kg, iv measured after 0.03 to 24 hrs by UHPLC-TOF method; assay type: ADME, organism-based, Canis lupus familiaris; settings: in vivo, time 0.03-24 hrs, read-out: Vdss
Procedure, shortened: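 Dogs examined by a veterinary surgeon before each session, fed 2 h post-dose, water ad libitum, dosed as amorphous-solid suspension. Serial blood into heparinized tubes, centrifuged at 4 °C for 10 min at 3000g; plasma snap-frozen at −20 °C. IV sampling 2 min–24 h, oral 15 min–24 h. Plasma analysed by UHPLC-quadrupole-TOF MS.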

NCc1ccc2c(c1)nc(CN1C(=O)C3(CC3)c3ccc(F)cc31)n2CCCC(F)(F)F [SISUNATOVIR]
fraction unbound at 5 µM [1]: 0.67
half-life [2]: 0.533 h
clearance [3]: 47.9 mL/min/kg
Papp A→B at 1 h, 10 µM [4]: 0.5 ×10⁻⁶ cm/s
Papp B→A at 1 h, 10 µM [5]: 73 ×10⁻⁶ cm/s
bioavailability [6]: 102%
hepatocyte CLint at 3 µM [7]: 14.8 µL/min/1e6 cells
hepatocyte CLint at 3 µM [8]: 6.58 µL/min/1e6 cells
half-life at 3 µM [9]: 3.52 h
CC50 [10]: > 20000 nM
half-life [11]: 1.8 h
half-life [12]: 4.2 h
half-life [13]: 3.1 h
half-life [14]: 9.9 h
half-life [15]: 5.9 h
Tmax [16]: 4 h
Cmax [17]: 475 ng/mL
Cmax [18]: 82.4 ng/mL
bioavailability [19]: 132%
IC50 [20]: 1.4 nM
log(activity) [21]: 2.35
EC50 [22]: 1.18 nM
fold change (FC) [23]: 76
Activity [24]: 92%
Activity [25]: Toxic
Activity [26]: Not toxic
Activity [27]: Non-Toxic
Activity [28]: 55.25%
Activity [29]: 63.05%
Vd [30]: 17.6 L/kg

From ChEMBL document CHEMBL4825662 (J Med Chem, 2021)
